Data set [1] deals with Orthohantavirus hantanense. As to the kind of experiment: Antiviral activity against HTNV strain 76-118 infected african green monkey Vero E6 cells measured after 3 days by plaque-formation assay. Particulars: 76-118, Vero C1008, 72 h; call rule not given here. Format: functional, organism-based.
Data set [2] concerns Orthohantavirus hantanense. The data set is described as follows: Antiviral activity against Hantaan 76-118 pseudovirus infected in MDCK cells assessed as reduction in virus replication incubated for 48 hrs by luminescence assay. Type of data set: functional, organism-based. Particulars: for IC50: mdck; for pIC50: Orthohantavirus hantanense, 76-118, MDCK, 48 h, read-out: IC50.

Data set [3] can be described thus: Cytotoxicity against MDCK cells by MTT assay. Format: cell-based, Canis lupus familiaris. Particulars: dog.
Data set [4] in a line: Selective index, ratio of CC50 for MDCK cells to IC50 for Hantaan 76-118. Format: toxicity. Conditions: dog, read-out: Ratio CC50/IC50.
Data set [5] in a line: Selective index, ratio of CC50 for HEK293T cells to IC50 for antiviral activity against pseudotyped recombinant vesicular stomatitis virus delta G Gn-Gc infected HEK293T cells. Type of data set: toxicity. Particulars: human, read-out: Ratio CC50/IC50. In outline:
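Selectivity index was calculated as CC50 (HEK293T, 72 h exposure) divided by IC50 against rVSV-ΔG-Gn-Gc pseudovirus in HEK293T cells.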

Data set [6] relates to Vesicular stomatitis virus. The data set is described as follows: Antiviral activity against pseudotyped recombinant vesicular stomatitis virus delta G Gn-Gc infected HEK293T cells assessed as reduction in virus replication incubated for 48 hrs by luminescence assay. Format: functional, organism-based. Conditions: HEK-293T. In outline:
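Gn-Gc-pseudotyped VSV-ΔG particles were made by transfecting HEK293T cells with a Hantaan 76–118 Gn-Gc plasmid, adding VSV-ΔG-G after 48 h, and harvesting the supernatant 48 h later. Pseudovirus (500,000 RLU) was preincubated with a range of compound concentrations for 1 h, then a HEK293T cell suspension was added. IC50 reported as M ± I95, n = 3.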

Data set [7] is described as follows: Cytotoxicity against human HEK293T cells measured after 72 hrs by MTT assay. Type of data set: cell-based, HEK-293T. In outline: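 HEK293T cells were exposed to compounds for 72 h. CC50 was the concentration causing 50% cell death, reported as M ± I95, n = 3.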
A general note: Formazan colour is commonly taken as a measure of viable cells.

pEC50, pIC50: −log10 of the molar value.

With `O=c1c2ncn([C@@H]3O[C@H](CO)[C@@H](O)[C@H]3O)c2ncn1-c1cccc(F)c1`, the pEC50 (as a rule, the negative decadic logarithm of the EC50, by convention in mol/L) in data set [1] was 4.03.
In the case of `CC1(C)[C@@H]2CC[C@@]1(C)/C(=N/NC(=O)c1cccc3c1C(=O)N(Cc1ccccc1)C3)C2`, the IC50 result in data set [2] is “Not Active”. In addition, the CC50 (in general, the concentration giving 50% cytotoxicity) at 336 h in data set [3] is above 300 µM.
Take `COc1ccc(N2CC34C=CC(C)(O3)C(C(=O)N/N=C3\C[C@H]5CC[C@]3(C)C5(C)C)C4C2=O)cc1` (mixture of isomers): the selectivity ratio in data set [4] was 6. For the same compound, in data set [2], the pIC50 (in general, the negative decadic logarithm of the IC50, by convention in mol/L) was 4.72. The cytotoxic concentration (CC50) at 336 h in data set [3] came out at 120 µM.
`CC12C=CC3(CN(Cc4ccccc4)C(=O)C3C1C(=O)N/N=C1\C[C@H]3CC[C@]1(C)C3(C)C)O2` (mixture of isomers): the selectivity ratio in data set [4] was found to be 7; in data set [5], 2. The values for the pIC50 in data set [6] and in data set [2] were 3.83 and 4.48, respectively. In addition, in data set [7], the CC50 at 72 h worked out at 335 µM. This compound registered a CC50 at 336 h in data set [3] of 245 µM.
On to `COc1ccc(N2CC34C=CC(C)(O3)C(C(=O)N/N=C3\C(C)(C)[C@H]5CC[C@]3(C)C5)C4C2=O)cc1` (mixture of isomers), for which the selectivity ratio in data set [4] turned out to be 9; in data set [5], 2. For the same compound, the results for the pIC50 in data set [6] and in data set [2] were 4.13 and 4.52, respectively. In data set [7], this compound showed a CC50 at 72 h of 152 µM. In data set [3], this compound registered a CC50 at 336 h of 292 µM.
For the compound `CC1(C)[C@@H]2CC[C@@]1(C)/C(=N/NC(=O)C1C3C=CC4(CN(Cc5ccccc5)C(=O)C14)O3)C2` (mixture of isomers), the pIC50 in data set [6] is 3.12. In addition, the midpoint of cytotoxicity in data set [7], the CC50 at 72 h, lay at 860 µM. The IC50 entry in data set [2] is given as “Not Active”. The compound further came in with a CC50 at 336 h in data set [3] of 250 µM.
On the same counts, the results for `CC1(C)[C@@H]2CC[C@@]1(C)/C(=N/NC(=O)c1ccccc1)C2` are 3.11, 1100 µM, “Not Active” and above 150 µM.
In the case of `CCN1CC23C=CC(O2)C(C(=O)N/N=C2\C[C@H]4CC[C@]2(C)C4(C)C)C3C1=O` (mixture of isomers), the pIC50 in data set [6] was 3.10. For the same compound, in data set [7], the CC50 at 72 h came to 1070 µM. Also, in data set [2], the IC50 result is given as “Not Active”. The compound further showed a CC50 at 336 h in data set [3] of 250 µM.
On to `CC12C=CC3(CN(c4ccccc4)C(=O)C3C1C(=O)N/N=C1\C(C)(C)[C@H]3CC[C@]1(C)C3)O2` (mixture of isomers), for which the selectivity ratio was found to be 140 in data set [4] and 3 in data set [5]. Besides, the pIC50 in data set [6] is 3.37; in data set [2], 5.12. The compound further showed a CC50 at 72 h in data set [7] of 1180 µM. For the same compound, the midpoint of cytotoxicity in data set [3], the CC50 at 336 h, lay at 1060 µM.
With `CC12C=CC3(CN(c4ccc(Br)cc4)C(=O)C3C1C(=O)N/N=C1\C[C@H]3CC[C@]1(C)C3(C)C)O2` (mixture of isomers), the negative logarithm of the IC50 (pIC50) in data set [6] is 3.92. The same compound came in with a CC50 at 72 h in data set [7] of 175 µM. Besides, the IC50 result in data set [2] is reported as “Not Active”. The compound further registered a CC50 at 336 h in data set [3] of 78 µM.
For `CCC12C=CC3(CN(c4ccccc4)C(=O)C3C1C(=O)N/N=C1\C(C)(C)[C@H]3CC[C@]1(C)C3)O2` (mixture of isomers), in data set [4], the selectivity ratio was 3. Moreover, the pIC50 in data set [2] was 4.40. Moreover, in data set [3], it took 120 µM to reach half-maximal cytotoxicity (CC50 at 336 h).
For `CC12C=CC3(CN(c4ccc(Br)cc4)C(=O)C3C1C(=O)N/N=C1\C(C)(C)[C@H]3CC[C@]1(C)C3)O2` (mixture of isomers), the pIC50 in data set [6] is 4.19. This compound also came in with a CC50 at 72 h in data set [7] of 78 µM. Besides, the IC50 result in data set [2] is listed as “Not Active”. The same compound had a CC50 at 336 h in data set [3] of 80 µM.
In the case of `CC1(C)[C@@H]2CC[C@@]1(C)/C(=N/NC(=O)C1C3OC4(CN(c5ccccc5)C(=O)C14)C1OC31)C2` (mixture of isomers), the selectivity ratio in data set [4] and in data set [5] was 5 each time. In addition, the figures for the pIC50 in data set [6] and in data set [2] were 3.71 and 4.43, respectively. The CC50 at 72 h in data set [7] was found to be 1040 µM. The compound further registered a CC50 at 336 h in data set [3] of 195 µM.
In the case of `CC12C=CC3(CN(CCc4ccccc4)C(=O)C3C1C(=O)N/N=C1\C[C@H]3CC[C@]1(C)C3(C)C)O2` (mixture of isomers), the selectivity ratio turned out to be 4 in data set [4] and 3 in data set [5]. For the same compound, the pIC50 is 4.16 in data set [6] and 4.38 in data set [2]. Further, the CC50 at 72 h in data set [7] turned out to be 216 µM. Moreover, it took 195 µM to reach half-maximal cytotoxicity in data set [3] (CC50 at 336 h).
For `CC12C=CC3(CN(c4ccccc4)C(=O)C3C1C(=O)N/N=C1\CC3CCC1C3)O2` (mixture of isomers), the selectivity ratio in data set [4] was determined as 9. Further, the pIC50 in data set [2] was 4.55. In data set [3], the CC50 at 336 h was found to be 269 µM.
As to `COCCN1CC23C=CC(O2)C(C(=O)N/N=C2\C[C@H]4CC[C@]2(C)C4(C)C)C3C1=O` (mixture of isomers), the pIC50 in data set [6] is below 3.10. In data set [7], this compound registered a CC50 at 72 h of 1030 µM. In data set [2], the IC50 entry is “Not Active”. In addition, in data set [3], the midpoint of cytotoxicity, the CC50 at 336 h, lay at 250 µM.
Take `NC(=O)c1ncn([C@@H]2O[C@H](CO)[C@@H](O)[C@H]2O)n1` [RIBAVIRIN]: the IC50 entry in data set [2] is on record as “Not Active”. The compound also displayed a CC50 at 336 h in data set [3] of 20 µM.
Regarding `CSc1nc2[nH]nc([N+](=O)[O-])c(=O)n2n1`, the results for the selectivity ratio in data set [4] and in data set [5] were 26 and 4, respectively. In addition, the pIC50 in data set [6] was 3.39; in data set [2], 4.85. Further, the CC50 at 72 h in data set [7] came out at 1510 µM. Besides, the midpoint of cytotoxicity in data set [3], the CC50 at 336 h, lay at 368 µM.
For the compound `CC12C=CC3(CN(c4ccccc4)C(=O)C3C1C(=O)N/N=C1\C[C@H]3CC[C@]1(C)C3(C)C)O2` (mixture of isomers), the selectivity ratio was determined as 10 in data set [4] and 4 in data set [5]. Also, the pIC50 in data set [6] was 4.02; in data set [2], 4.85. In addition, the midpoint of cytotoxicity in data set [7], the CC50 at 72 h, lay at 448 µM. This compound also registered a CC50 at 336 h in data set [3] of 142 µM.
Regarding `CCCCN1CC23C=CC(C)(O2)C(C(=O)N/N=C2\C[C@H]4CC[C@]2(C)C4(C)C)C3C1=O` (mixture of isomers), in data set [4], the selectivity ratio was found to be 9. For the same compound, in data set [2], the pIC50 was 4.59. Further, the CC50 at 336 h in data set [3] came to 246 µM.
With `CC12CCC3(CN(c4ccccc4)C(=O)C3C1C(=O)N/N=C1\C[C@H]3CC[C@]1(C)C3(C)C)O2` (mixture of isomers), the selectivity ratio came to 6 in data set [4] and 3 in data set [5]. Further, the pIC50 was 3.43 in data set [6] and 4.70 in data set [2]. This compound also returned a CC50 at 72 h in data set [7] of 1450 µM. The same compound gave a CC50 at 336 h in data set [3] of 130 µM.
As to `CC(C)N1CC23C=CC(C)(O2)C(C(=O)N/N=C2\C[C@H]4CC[C@]2(C)C4(C)C)C3C1=O` (mixture of isomers), the selectivity ratio in data set [4] stood at 3; in data set [5], 5. In addition, the pIC50 is 3.33 in data set [6] and 4.04 in data set [2]. The same compound returned a CC50 at 72 h in data set [7] above 2500 µM. This compound also registered a CC50 at 336 h in data set [3] of 250 µM.

For the origin of these results see ChEMBL document CHEMBL4811236, “New class of hantaan virus inhibitors based on conjugation of the isoindole fragment to (+)-camphor or (-)-fenchone hydrazonesv” (Bioorg Med Chem Lett, 2021).
